Data published in ChEMBL document CHEMBL1145212, “Fluorinated diaryl sulfides as serotonin transporter ligands: synthesis, structure-activity relationship study, and in vivo evaluation of fluorine-18-labeled compounds as PET imaging agents” (J Med Chem, 2005).

Experiments:
Rattus norvegicus [1] = species on record: Rattus norvegicus; experiment: Regional uptake of [18F]AFP in thalamus of rat pretreated with compound 7f; n=3; details: tested as the 18F-labelled form
[2] = molecular target: Sodium-dependent serotonin transporter (Rattus norvegicus) (UniProt P31652); experiment: Specific binding in rat hypothalamus at 30 min postinjection in vivo; type: functional, organism-based; details: tested as the 18F-labelled form
Chain of Sodium-dependent serotonin transporter (Rattus norvegicus) (P31652 whole entry): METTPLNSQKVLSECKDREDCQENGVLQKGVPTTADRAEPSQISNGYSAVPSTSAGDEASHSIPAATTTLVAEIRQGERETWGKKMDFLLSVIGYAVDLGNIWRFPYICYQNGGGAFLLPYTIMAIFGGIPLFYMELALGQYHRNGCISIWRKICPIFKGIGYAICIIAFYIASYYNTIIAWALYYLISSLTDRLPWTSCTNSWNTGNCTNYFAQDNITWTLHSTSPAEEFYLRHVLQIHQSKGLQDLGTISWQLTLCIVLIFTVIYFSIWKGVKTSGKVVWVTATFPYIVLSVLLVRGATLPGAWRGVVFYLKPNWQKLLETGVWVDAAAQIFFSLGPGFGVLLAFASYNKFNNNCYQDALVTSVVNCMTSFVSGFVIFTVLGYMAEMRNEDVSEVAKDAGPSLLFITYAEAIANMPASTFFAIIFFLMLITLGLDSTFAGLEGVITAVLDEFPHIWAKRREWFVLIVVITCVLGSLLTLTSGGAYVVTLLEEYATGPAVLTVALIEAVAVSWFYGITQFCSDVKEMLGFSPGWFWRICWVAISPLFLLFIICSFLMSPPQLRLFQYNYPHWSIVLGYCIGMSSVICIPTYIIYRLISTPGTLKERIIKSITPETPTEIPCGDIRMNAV
Summary of the method: (§1)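 Male Sprague-Dawley rats, n=3 per time point, received about 20 µCi of F-18 radioligand in saline iv by tail vein and were killed at 10–120 min. %ID/g was measured with decay and tail-residual correction. Hypothalamic specific binding = (%ID/g hypothalamus − %ID/g cerebellum)/%ID/g cerebellum; mean ± SD.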

[3] = molecular target: Sodium-dependent serotonin transporter (Rattus norvegicus) (UniProt P31652); experiment: Specific binding of [18F]AFA in rat frontal cortex after citalopram treatment; n=3; type: functional, tissue-based; details: tested as the 18F-labelled form
Summary of the method: (§2)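 Rats, three per group, were pretreated iv with blocker at 2 mg/kg in saline, or with saline as control, 10–15 min before tail-vein F-18 radioligand (about 20 µCi). Killed at 60 min and regional %ID/g determined. Specific binding = (region activity − cerebellum activity)/cerebellum activity; mean ± SD.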

[4] = molecular target: Sodium-dependent serotonin transporter (Rattus norvegicus) (UniProt P31652); experiment: Specific binding of [18F]AFA in rat thalamus after citalopram treatment; n=3; type: functional, tissue-based; details: tested as the 18F-labelled form
Summary of the method: as §2

[5] = molecular target: Sodium-dependent serotonin transporter (Homo sapiens, UniProt P31645); experiment: In vitro displacement of [3H]paroxetine from human serotonin transporter expressed in HEK293 cells; type: cell-based
Chain of Sodium-dependent serotonin transporter (P31645 whole entry): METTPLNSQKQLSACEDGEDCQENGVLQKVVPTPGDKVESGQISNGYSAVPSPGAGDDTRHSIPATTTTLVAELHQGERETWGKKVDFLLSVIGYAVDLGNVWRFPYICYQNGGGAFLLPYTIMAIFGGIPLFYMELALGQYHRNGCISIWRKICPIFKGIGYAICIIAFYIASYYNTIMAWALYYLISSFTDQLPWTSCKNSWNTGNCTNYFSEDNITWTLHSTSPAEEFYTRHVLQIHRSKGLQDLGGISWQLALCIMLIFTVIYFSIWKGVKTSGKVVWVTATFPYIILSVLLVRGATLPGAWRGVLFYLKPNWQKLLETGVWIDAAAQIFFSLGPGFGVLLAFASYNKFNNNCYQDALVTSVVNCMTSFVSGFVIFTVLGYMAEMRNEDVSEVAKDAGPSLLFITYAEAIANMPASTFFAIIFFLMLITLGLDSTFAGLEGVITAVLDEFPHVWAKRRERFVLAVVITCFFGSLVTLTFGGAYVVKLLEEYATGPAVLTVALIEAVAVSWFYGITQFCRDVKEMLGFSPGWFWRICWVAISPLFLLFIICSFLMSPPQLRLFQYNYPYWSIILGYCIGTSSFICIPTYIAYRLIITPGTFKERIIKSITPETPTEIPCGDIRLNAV

Rattus norvegicus [6] = species on record: Rattus norvegicus; experiment: Regional uptake of [18F]-AFA in hypothalamus of rat pretreated with compound 7f; n=3; type: functional, organism-based; details: tested as the 18F-labelled form
[7] = molecular target: Sodium-dependent serotonin transporter (Rattus norvegicus) (UniProt P31652); experiment: Specific binding of [18F]-AFA in rat striatum after citalopram treatment; n=3; type: functional, tissue-based; details: tested as the 18F-labelled form
Summary of the method: as §2

[8] = molecular target: Sodium-dependent serotonin transporter (Rattus norvegicus) (UniProt P31652); experiment: Specific binding of [18F]AFA in rat frontal cortex after GBR-12935 treatment; n=3; type: functional, tissue-based; details: tested as the 18F-labelled form
Summary of the method: as §2

Rattus norvegicus [9] = species on record: Rattus norvegicus; experiment: Regional uptake of [18F]AFA in hippocampus of rat pretreated with compound citalopram; n=3; type: functional, organism-based; details: tested as the 18F-labelled form
Summary of the method: (§3)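 Male Sprague-Dawley rats, three per group, received blocker (2 mg/kg iv in saline) or saline only (controls) 10–15 min before about 20 µCi of tail-vein F-18 radioligand. Killed 60 min after tracer. Blood and brain regions weighed and gamma-counted. %ID/g was decay- and tail-corrected; mean ± SD.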

Rattus norvegicus [10] = species on record: Rattus norvegicus; experiment: Regional uptake of [18F]AFA in thalamus of rat pretreated with compound citalopram; n=3; type: functional, organism-based; details: tested as the 18F-labelled form
Summary of the method: as §3

[11] = molecular target: Sodium-dependent serotonin transporter (Rattus norvegicus) (UniProt P31652); experiment: Specific binding in rat hypothalamus at 60 min postinjection in vivo; type: functional, organism-based; details: tested as the 18F-labelled form
Summary of the method: as §1

[12] = molecular target: Sodium-dependent serotonin transporter (Rattus norvegicus) (UniProt P31652); experiment: Specific binding of [18F]AFA in rat striatum after GBR-12935 treatment; n=3; type: functional, tissue-based; details: tested as the 18F-labelled form
Summary of the method: as §2

[13] = molecular target: Sodium-dependent serotonin transporter (Rattus norvegicus) (UniProt P31652); experiment: Specific binding in rat hypothalamus at 10 min postinjection in vivo; type: functional, organism-based; details: tested as the 18F-labelled form
Summary of the method: as §1

[14] = molecular target: Sodium-dependent serotonin transporter (Rattus norvegicus) (UniProt P31652); experiment: Specific binding of [18F]AFA in rat hypothalamus after citalopram treatment; n=3; type: functional, tissue-based; details: tested as the 18F-labelled form
Summary of the method: as §2

Rattus norvegicus [15] = species on record: Rattus norvegicus; experiment: Regional uptake of [18F]-AFA in blood of rat pretreated with compound citalopram; n=3; type: functional, organism-based; details: tested as the 18F-labelled form
Summary of the method: as §3

Rattus norvegicus [16] = species on record: Rattus norvegicus; experiment: Regional uptake of [18F]AFA in hippocampus of rat pretreated with compound 7f; n=3; type: functional, organism-based; details: tested as the 18F-labelled form
[17] = molecular target: Sodium-dependent serotonin transporter (Rattus norvegicus) (UniProt P31652); experiment: Specific binding of [18F]AFA in rat hippocampus after GBR-12935 treatment; n=3; type: functional, tissue-based; details: tested as the 18F-labelled form
Summary of the method: as §2

Rattus norvegicus [18] = species on record: Rattus norvegicus; experiment: Regional uptake of [18F]AFA in cerebellum of rat pretreated with compound nisoxetine; n=3; type: functional, organism-based; details: tested as the 18F-labelled form
Summary of the method: as §3

Rattus norvegicus [19] = species on record: Rattus norvegicus; experiment: Regional uptake of [18F]AFA in striatum of rat pretreated with compound citalopram; n=3; type: functional, organism-based; details: tested as the 18F-labelled form
Summary of the method: as §3

[20] = molecular target: Sodium-dependent serotonin transporter (Rattus norvegicus) (UniProt P31652); experiment: Specific binding of [18F]AFA in rat hippocampus after nisoxetine treatment; n=3; type: functional, tissue-based; details: tested as the 18F-labelled form
Summary of the method: as §2

[21] = molecular target: Sodium-dependent serotonin transporter (Rattus norvegicus) (UniProt P31652); experiment: Specific binding in rat hypothalamus at 120 min postinjection in vivo; type: functional, organism-based; details: tested as the 18F-labelled form
Summary of the method: as §1

Rattus norvegicus [22] = species on record: Rattus norvegicus; experiment: Regional uptake of [18F]AFA in hippocampus of rat pretreated with compound nisoxetine; n=3; type: functional, organism-based; details: tested as the 18F-labelled form
Summary of the method: as §3

[23] = molecular target: Sodium-dependent serotonin transporter (Rattus norvegicus) (UniProt P31652); experiment: Specific binding in rat hypothalamus at 90 min postinjection in vivo; type: functional, organism-based; details: tested as the 18F-labelled form
Summary of the method: as §1

Rattus norvegicus [24] = species on record: Rattus norvegicus; experiment: Regional uptake of [18F]AFA in frontal cortex of rat pretreated with compound citalopram; n=3; type: functional, organism-based; details: tested as the 18F-labelled form
Summary of the method: as §3

Rattus norvegicus [25] = species on record: Rattus norvegicus; experiment: Regional uptake of [18F]AFA in blood of rat pretreated with compound 7f; n=3; type: functional, organism-based; details: tested as the 18F-labelled form

- Specific binding [2]: 0.57 %ID/g
- Specific binding [3]: 0.84 %ID/g
- Specific binding [4]: 0.74 %ID/g
- Ki [5]: 3.58 nM
- Specific binding [7]: 0.45 %ID/g
- Specific binding [8]: 0.64 %ID/g
- Specific binding [11]: 0.85 %ID/g
- Specific binding [12]: 0.84 %ID/g
- Specific binding [13]: 0.34 %ID/g
- Specific binding [14]: 0.66 %ID/g
- Specific binding [17]: 0.77 %ID/g
- Specific binding [20]: 1.02 %ID/g
- Specific binding (dimensionless ratio) [21]: 2.4
- Specific binding (dimensionless ratio) [23]: 1.85
Structure (SMILES): CN(C)Cc1ccccc1Sc1ccc(CCCF)cc1N
- Uptake (Rattus norvegicus [1]): 0.1 %ID/g
- Uptake (Rattus norvegicus [6]): 0.1 %ID/g
- Uptake (Rattus norvegicus [9]): 0.11 %ID/g
- Uptake (Rattus norvegicus [10]): 0.15 %ID/g
- Uptake (Rattus norvegicus [15]): 0.09 %ID/g
- Uptake (Rattus norvegicus [16]): 0.08 %ID/g
- Uptake (Rattus norvegicus [18]): 0.08 %ID/g
- Uptake (Rattus norvegicus [19]): 0.12 %ID/g
- Uptake (Rattus norvegicus [22]): 0.16 %ID/g
- Uptake (Rattus norvegicus [24]): 0.16 %ID/g
- Uptake (Rattus norvegicus [25]): 0.07 %ID/g
